# In ChEMBL document CHEMBL2046328, “Structure-based design of rhodanine-based acylsulfonamide derivatives as antagonists of the anti-apoptotic Bcl-2 protein” (Bioorg Med Chem, 2012):
# Assays:
# [1] = test system: HepG2; assay: Antiproliferative activity against human HepG2 cells after 48 hrs by MTT assay; assay type: functional, cell-based; details: HepG2, 48 h
# Procedure, shortened: (§1)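 Cells were seeded at 7×10^3 per well and grown 24 h, then exposed to compounds for 48 h. MTT was added for 6 h, followed by 10% SDS in 0.01 N HCl for 4 h at 37 °C, and absorbance was read at 570 nm. Survival is expressed relative to untreated cells. IC50 came from 6-well replicates in at least two independent experiments.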
# [2] = test system: PC-3; assay: Antiproliferative activity against human PC3 cells after 48 hrs by MTT assay; assay type: functional, cell-based; details: PC-3, 48 h; procedure, shortened: as §1
# [3] = Antiproliferative activity against mouse B16/F10 cells after 48 hrs by MTT assay; assay type: functional, cell-based; details: B16-F10, 48 h; procedure, shortened: as §1
# [4] = Inhibition of FAM-Bak-BH3 binding to human N-terminal His6-tagged Bcl2 isoform 2 after 4 hrs by fluorescence polarization assay
SMILES,IC50 [1],IC50 [2],IC50 [3],Ki [4]
COc1ccccc1/C=C1\SC(N[C@H](C(=O)NS(=O)(=O)c2ccc(C)cc2)C(C)C)=NC1=O,20.2 µg/mL,15 µg/mL,13.5 µg/mL,–
Cc1ccc(S(=O)(=O)NC(=O)[C@H](CC(C)C)NC2=NC(=O)/C(=C/c3cccc(Cl)c3)S2)cc1,16.5 µg/mL,16.8 µg/mL,13.4 µg/mL,–
COc1ccc(/C=C2\SC(N[C@H](C(=O)NS(=O)(=O)c3ccc(C)cc3)C(C)C)=NC2=O)cc1,12.8 µg/mL,20.3 µg/mL,11.6 µg/mL,0.671 µM
Cc1ccc(S(=O)(=O)NC(=O)[C@@H](NC2=NC(=O)/C(=C/c3ccccc3Cl)S2)C(C)C)cc1,21.2 µg/mL,11.9 µg/mL,8.8 µg/mL,0.025 µM
Cc1ccc(S(=O)(=O)NC(=O)[C@H](CC(C)C)NC2=NC(=O)/C(=C/c3ccccc3Cl)S2)cc1,13.3 µg/mL,15.6 µg/mL,8.52 µg/mL,–
Cc1cc2c(C(C)C)c(O)c(O)c(C=O)c2c(O)c1-c1c(C)cc2c(C(C)C)c(O)c(O)c(C=O)c2c1O [GOSSYPOL],10.2 µg/mL,6.71 µg/mL,5.56 µg/mL,0.334 µM
Cc1ccc(S(=O)(=O)NC(=O)[C@@H](NC2=NC(=O)/C(=C/c3ccccc3)S2)C(C)C)cc1,18.2 µg/mL,11.9 µg/mL,7.46 µg/mL,3.01 µM
Cc1ccc(S(=O)(=O)NC(=O)[C@H](Cc2ccccc2)NC2=NC(=O)/C(=C/c3ccc(-c4ccccc4)cc3)S2)cc1,16.6 µg/mL,16.4 µg/mL,12.5 µg/mL,0.31 µM
Cc1ccc(S(=O)(=O)NC(=O)[C@H](Cc2ccccc2)NC2=NC(=O)/C(=C/c3ccccc3F)S2)cc1,18.7 µg/mL,22.1 µg/mL,11.9 µg/mL,–
Cc1ccc(S(=O)(=O)NC(=O)[C@H](Cc2ccccc2)NC2=NC(=O)/C(=C/c3ccccc3Cl)S2)cc1,21 µg/mL,16 µg/mL,12.2 µg/mL,0.02 µM
Cc1ccc(S(=O)(=O)NC(=O)[C@H](CC(C)C)NC2=NC(=O)/C(=C/c3ccccc3F)S2)cc1,16.4 µg/mL,15.3 µg/mL,11.3 µg/mL,–
